Compound activity from PubChem BioAssay.
In the library only some 5.3% were active in any assay of this set; here they are far more common.
CSC inhib = cancer stem cell inhibition; cancer stem cell-like cells viability, luminescence; 300,000 tested, 1.1% active; AID 2717; inhibition, % at 7.5 µM; in the data active means inhibition above about 75%; inconclusive means no clear call, values can overlap the other calls; tested in HMLE shEcad cells
Calb FLC = C. albicans growth modulation with fluconazole; C. albicans CaCi-2 (fluconazole-resistant clinical isolate) + fluconazole, Alamar Blue growth, 48 h; growth inhibition, % (no concentration beside the values); 300,000 tested, 0.57% active;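 active means growth inhibition above about 58% in most replicates, limit read from the data, passing the limit was not always enough; inconclusive means exactly half the replicates above a set limit; inactive means most replicates below a set limit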;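 further: all wells also contain fluconazole at 8 µg/ml as a sub-toxic cotreatment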
NLRP3 yeast inh = NALP3 inhibition in yeast. inhibition, % at 10 µM. 330,000 tested, 0.39% active. AID 2825. Yeast reconstituted NLRP3/ASC/caspase-1, beta-gal luminescence, 24 h;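 active means inhibition of 50% or more; inactive means inhibition below 50%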
T cruzi inh = T. cruzi replication inhibition; T. cruzi beta-gal in NIH3T3, luminescence, 90 h; inhibition, % (no concentration beside the values); 300,000 tested, 1.4% active;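 active means mean inhibition across valid replicates above about 55%, limit read from the data; inconclusive means mean below that limit but half or more replicates reach it; inactive means mean below it, under half of replicates reach it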;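 further: signal also drops with host cell toxicity which is not excluded here; higher percent means less beta-gal luminescence so fewer parasites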
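Read-out: Parasite load inhibition, % | Test system: Mouse NIH/3T3 fibroblasts infected with β-gal-expressing T. cruzi Tulahuen C4 | Amount: 5,000 cells/well | Medium: DMEM, 2% fetal bovine serum | Signal: GalScreen β-gal luminescence, detergent lysis, 60 min | Timing: 3 h attach, ≥90 h co-culture | Also added: Tulahuen C4 trypomastigotes, 5000/well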
Mdm2-MdmX inh = disrupts the human Mdm2-MdmX interaction. SaOS-2 split-luciferase Mdm2/MdmX complementation, luminescence. inhibition, % at 8 µM. 330,000 tested, 3% active. AID 485346;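 active means inhibition of at least 50% at 8 µM in the primary screen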
Target sequence (O15151 whole entry, looked up): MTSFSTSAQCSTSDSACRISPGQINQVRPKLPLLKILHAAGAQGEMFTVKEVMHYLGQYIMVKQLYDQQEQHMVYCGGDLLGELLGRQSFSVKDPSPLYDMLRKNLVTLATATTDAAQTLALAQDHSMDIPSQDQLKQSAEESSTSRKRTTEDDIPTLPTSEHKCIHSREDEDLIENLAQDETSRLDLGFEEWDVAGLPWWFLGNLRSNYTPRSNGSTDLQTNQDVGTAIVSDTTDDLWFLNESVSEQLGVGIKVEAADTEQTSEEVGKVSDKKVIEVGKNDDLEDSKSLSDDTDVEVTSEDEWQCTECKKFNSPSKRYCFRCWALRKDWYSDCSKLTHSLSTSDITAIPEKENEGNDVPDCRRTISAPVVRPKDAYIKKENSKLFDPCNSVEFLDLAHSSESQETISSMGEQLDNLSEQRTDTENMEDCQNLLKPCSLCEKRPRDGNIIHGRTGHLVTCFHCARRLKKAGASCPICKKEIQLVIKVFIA
Target sequence (Q00987 whole entry, looked up): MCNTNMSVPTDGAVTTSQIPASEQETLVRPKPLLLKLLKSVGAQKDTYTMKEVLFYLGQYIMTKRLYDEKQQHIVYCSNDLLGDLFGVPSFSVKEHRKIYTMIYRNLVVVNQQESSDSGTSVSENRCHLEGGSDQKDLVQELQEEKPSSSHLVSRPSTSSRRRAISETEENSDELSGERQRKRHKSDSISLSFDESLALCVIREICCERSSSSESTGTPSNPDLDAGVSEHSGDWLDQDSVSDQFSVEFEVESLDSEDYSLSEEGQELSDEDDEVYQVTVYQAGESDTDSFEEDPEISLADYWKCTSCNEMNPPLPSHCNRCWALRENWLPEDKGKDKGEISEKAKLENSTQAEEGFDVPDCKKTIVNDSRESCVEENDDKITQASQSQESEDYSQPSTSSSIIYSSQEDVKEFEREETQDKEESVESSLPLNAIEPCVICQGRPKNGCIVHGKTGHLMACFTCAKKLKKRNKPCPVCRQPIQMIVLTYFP
Beta apoptosis = blocks beta cell apoptosis; protection from apoptosis, % (no concentration beside the values); AID 435005; INS-1E cytokine-induced death, ATP luminescence, 48 h; percent of positive-control rescue, neutral wells zero; 300,000 tested, 0.8% active;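 active means Every replicate reaches about 75%, or at least half do and their mean reaches it too, limit read from the data; inconclusive means At least half of replicates reach the limit but their mean does not; inactive means Under half of replicates reach the limit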;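 further: higher means more ATP so stronger rescue from cytokine killing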
Mdm2 MdmX conf = human Mdm2/MdmX binding inhibition, confirmed | shares compounds with Mdm2-MdmX inh | luminescent assay | inhibition, % at 8 µM | 10,000 tested, 55% active | AID 489028; in the data active means inhibition above about 40%
Full FLuc ctr = full-length luciferase inhibition in Mdm2/MdmX counter-screen. shares compounds with Mdm2-MdmX inh. SaOS-2 full-length luciferase counterscreen, luminescence. inhibition, % at 8 µM. 6,200 tested, 77% active. AID 504607;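 active means mean inhibition at 8 µM reaching about 37%, which flags the compound as non-specific, limit read from the data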;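 further: p53-null SaOS-2 cells with luciferase driven by a doxycycline-inducible promoter; compound on cells about two nights before reading with doxycycline added after day one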
Each line names hits and unclear results; the compound was inactive in the other large screens (follow-up assays come after a bar, where shown).

CC(=O)NS(=O)(=O)c1ccc(NC(=O)c2cc(-c3cccs3)nc3ccccc23)cc1	none
CC1(C)CC(=O)C(=Cc2cn(-c3ccccc3)nc2-c2ccc(Cl)cc2)C(=O)C1	none
CC1CCCN(CCCNC(=O)c2ccc3c(c2)N(Cc2ccccc2F)C(=O)c2ccccc2S3(=O)=O)C1 (centres undefined)	Mdm2-MdmX inh 64 | Mdm2 MdmX conf inactive | Full FLuc ctr 51
Cc1cccc(COCC(Cc2ccccc2)N2CCN(C(=O)c3cc(Cl)cc(Cl)c3)CCC2=O)c1 (centres undefined)	Mdm2-MdmX inh 50 | Mdm2 MdmX conf inactive
O=C(CCCCC(=O)Nc1ccc(F)cc1)Nc1ccc(F)cc1	none
COc1cc(C(=O)Nc2ccc(C)cc2)c2ccccc2n1	Mdm2-MdmX inh 64 | Mdm2 MdmX conf 48 | Full FLuc ctr 84
CCSc1nc(N)c(C#N)c(-c2ccccc2Cl)c1C#N	Mdm2-MdmX inh 50 | Mdm2 MdmX conf inactive | Full FLuc ctr 66
CC(Oc1ccc(F)cc1)C(=O)Nc1ccc2ccccc2c1 (centres undefined)	Mdm2-MdmX inh 53.5 | Mdm2 MdmX conf inactive
COc1cc(-c2cc(C(=O)N3CCCCCC3)c3ccccc3n2)cc(OC)c1OC	none (no result: CSC inhib, Calb FLC, T cruzi inh, Beta apoptosis)
O=C(Oc1ccc(Cl)c2cccnc12)N1CCOCC1	none
COc1cc(C(=O)OCC(=O)NC2CCCCC2)cc2c1OCCO2	none (no result: CSC inhib, Calb FLC, T cruzi inh)
COc1ccc(/C=N/NC(=O)c2nc(-c3ccccc3)cc(-c3ccccc3)n2)cc1OC	Mdm2-MdmX inh 72 | Mdm2 MdmX conf 71 | Full FLuc ctr 86
Cc1ccc2nsnc2c1S(=O)(=O)N(Cc1cc2cccc(C)c2[nH]c1=O)CC1CCCO1 (centres undefined)	Mdm2-MdmX inh 56.5 | Mdm2 MdmX conf 46.6 | Full FLuc ctr 85.0
O=C(Cc1ccc(Cl)cc1)NCCc1c[nH]c2ccccc12	none (no result: NLRP3 yeast inh, Mdm2-MdmX inh)
Cc1nn(Cc2ccccc2Cl)c2sc(C(=O)NCc3ccc4c(c3)OCO4)cc12	none
O=C(Nc1ccc(Cl)c(C(F)(F)F)c1)NC1CC2CCCC(C1)N2Cc1ccccc1 (centres undefined)	CSC inhib inconclusive, Mdm2-MdmX inh 83 | Mdm2 MdmX conf 52 | Full FLuc ctr 60
C/C(=N/NC(=O)CCC(=O)Nc1ccc(Br)cc1)c1ccc(Br)cc1	Mdm2-MdmX inh 50.6 | Mdm2 MdmX conf inactive
Cc1nc(NC(=O)CSc2nc3cccnc3n2C2CCCCC2)sc1C	Mdm2-MdmX inh 57 | Mdm2 MdmX conf inactive | Full FLuc ctr 96
CC(=O)c1ccc(Nc2cc(C)nc3ccc(C)cc23)cc1	Mdm2-MdmX inh 51 (no result: CSC inhib) | Mdm2 MdmX conf inactive | Full FLuc ctr 90
Clc1ccc(OCCCn2ccnc2)c(Br)c1	Calb FLC inconclusive
CCCCN1C2=C(C(=O)CC(C)(C)C2)C(c2ccccc2)C2=C1c1ccccc1C2=O (centres undefined)	none
N#Cc1cccc(C#N)c1N1CCC(C#N)CC1	none (no result: Beta apoptosis)
CCOC(=O)c1cnn2cc(-c3[nH]ncc3[N+](=O)[O-])cnc12	none
CCN(CC)CCNC(=O)c1ccc(NC(=O)c2cn(-c3ccccc3)nc2-c2cccs2)cc1	Mdm2-MdmX inh 98, Beta apoptosis 79 | Mdm2 MdmX conf 64 | Full FLuc ctr 53
Cc1cc(=O)oc2cc(Oc3ccc([N+](=O)[O-])cc3[N+](=O)[O-])ccc12	Calb FLC inconclusive, Mdm2-MdmX inh 60 | Mdm2 MdmX conf 65 | Full FLuc ctr 52
Cn1ncc2c(N3CCN(c4ccccc4F)CC3)ncnc21	Calb FLC inconclusive
Nc1nc2ccccc2n1/N=C/c1cccnc1	none (no result: CSC inhib)
O=C(N/N=C1/CCCc2ccccc21)c1cc([N+](=O)[O-])cc([N+](=O)[O-])c1	Mdm2-MdmX inh 66.9 | Mdm2 MdmX conf inactive | Full FLuc ctr 93.7
COc1cccc2[nH]c3c(N4CCC5(CC4)OCCO5)ncnc3c12	none
O=C(Nc1ccc(N2CCOCC2)cc1)C1CCN(S(=O)(=O)Cc2ccccc2)CC1	none
Cc1cc(NC(=O)c2cc(-c3cccs3)nc3ccccc23)no1	Mdm2-MdmX inh 51.3 | Mdm2 MdmX conf inactive
COc1ccc(C(=O)c2c(C(F)(F)F)oc3c2C(=O)c2ccccc2C3=O)cc1	CSC inhib 106, T cruzi inh inconclusive, Mdm2-MdmX inh 78, Beta apoptosis 115 | Mdm2 MdmX conf 66 | Full FLuc ctr 54
COC(=O)c1cc(=O)n(Cc2ccc3c(c2)OCO3)c(=Nc2ccc(F)c(Cl)c2)s1	Mdm2-MdmX inh 62 | Mdm2 MdmX conf inactive | Full FLuc ctr 102
Cc1cccc(/C(N)=N/OC(=O)N2c3ccccc3Sc3ccccc32)c1	Mdm2-MdmX inh 64 | Mdm2 MdmX conf inactive
CCOc1ccccc1C(=O)N/N=C/c1coc2ccc(Cl)cc2c1=O	Mdm2-MdmX inh 82 (no result: T cruzi inh) | Mdm2 MdmX conf 85 | Full FLuc ctr inactive
CCc1cc(C(=O)Nc2cc(S(=O)(=O)N(CC)CC)ccc2N2CCOCC2)sc1C	T cruzi inh inconclusive
COc1cccc2sc(NN)nc12	none
Cc1ccc(NC(=O)C2CCN(S(=O)(=O)c3ccc4c(c3)NC(=O)C(C)S4)CC2)cc1Cl (centres undefined)	Mdm2-MdmX inh 61, Beta apoptosis 107 | Mdm2 MdmX conf inactive
O=Cc1[nH]c2ccccc2c1N(C(=O)CCl)c1ccc([N+](=O)[O-])cc1	Mdm2-MdmX inh 97 | Mdm2 MdmX conf 94 | Full FLuc ctr inactive
CCC1(c2ccccc2)NC(=O)N(C)C1=O (centres undefined)	none (no result: Calb FLC, T cruzi inh, Beta apoptosis)
N=c1c(S(=O)(=O)c2ccc(Cl)cc2)cc2c(=O)n3ccccc3nc2n1CC1CCCO1 (centres undefined)	none
CCOc1ccc(C2C3=C(CCCC3=O)Nc3ccc4ncccc4c32)cc1 (centres undefined)	none
O=C(NC(Nc1nc2ccc([N+](=O)[O-])cc2s1)(C(F)(F)F)C(F)(F)F)c1cccnc1	T cruzi inh 56, Mdm2-MdmX inh 100, Beta apoptosis 119 | Mdm2 MdmX conf 94 | Full FLuc ctr inactive
O=c1oc(-c2ccccc2)cc(Cl)c1Cl	Mdm2-MdmX inh 94 | Mdm2 MdmX conf 81 | Full FLuc ctr inactive
